# Source: PubChem
# The list is not random: actives were taken first. Their share in the collection is about 2.5%.
# ABHD4 inh – inhibitors of mouse ABHD4 | purified mABHD4, FP-Rh probe fluorescence polarization | inhibition, % at 8.92 µM | 0.54% of 370,000 active | AID 720543;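 active = inhibition exceeding the mean over every tested compound plus 3 SD, cut at about 30% in these data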;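 also: 0% = plate median of compound wells and 100% = S159A mutant with DMSO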
#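 Assay system: wild-type mouse ABHD4 protein; compound: single nominal dose of 8.92 µM, 0.89% DMSO final; schedule: 45 min + 60 min at 25 °C; measured by: FP readout, ex 525 nm / em 598 nm; evaluation: % inhibition of FP-Rh probe binding versus controls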
# HTRA1 inh – HTRA1 (human) protease inhibition | Q92743 | inhibition, % at 5.96 µM | 0.5% of 340,000 active | recombinant HTRA1, FP-rhodamine activity-based probe, fluorescence polarization | AID 504803; in the data active = inhibition above about 36%;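 also: 0% = enzyme with DMSO and 100% = wells lacking enzyme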
# Target sequence (Q92743 whole entry, looked up): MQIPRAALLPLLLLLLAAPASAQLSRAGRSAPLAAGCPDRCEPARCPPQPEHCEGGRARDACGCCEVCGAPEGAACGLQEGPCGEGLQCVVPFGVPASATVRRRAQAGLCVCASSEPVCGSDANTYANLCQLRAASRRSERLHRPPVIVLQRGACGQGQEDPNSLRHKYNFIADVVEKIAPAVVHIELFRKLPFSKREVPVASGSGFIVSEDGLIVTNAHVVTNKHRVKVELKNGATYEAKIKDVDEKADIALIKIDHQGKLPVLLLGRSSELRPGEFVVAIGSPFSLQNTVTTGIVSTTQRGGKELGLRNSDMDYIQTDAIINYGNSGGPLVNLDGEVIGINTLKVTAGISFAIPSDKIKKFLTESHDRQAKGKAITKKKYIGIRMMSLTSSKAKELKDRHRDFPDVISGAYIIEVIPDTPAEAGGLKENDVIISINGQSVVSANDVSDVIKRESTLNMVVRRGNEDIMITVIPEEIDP
# PRMT1 inh – inhibitors of human PRMT1; inhibition, % at 2.79 µM; recombinant PRMT1, activity-based probe fluorescence polarization; Q99873; 1.3% of 370,000 active;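 active = inhibition above about 21% made by adding two undisclosed values, limit read from the data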
# TCR CD3 inh – inhibitors of human TCR-CD3 interaction; 0.37% of 360,000 active; TAMRA-labeled TCR probe fluorescence, biochemical; inhibition, % at 9.4 µM; in the data active = inhibition above about 19%;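 also: recombinant mutant TCR 2C K166C tagged with TAMRA read by polarization; 0% = receptor in buffer alone and 100% = receptor with positive control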
# SIAE primary – blocks human sialic acid acetylesterase; AID 1053197; 0.69% of 370,000 active; SIAE FP-Rh probe binding, fluorescence polarization; inhibition, % at 9.66 µM;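 active = inhibition above a cutoff: mean of compounds within the control limits plus 3 SD of those, cut at about 17% in these data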;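 also: 0% = plate median of compound wells and 100% = probe without SIAE protein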
# SIAE confirm – human SIAE inhibition, confirmation | SIAE FP-Rh activity-based probe, fluorescence polarization | 13% of 2,300 active | AID 1117263 | shares compounds with SIAE primary | inhibition, % at 9.66 µM;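 active = mean inhibition of the replicates above the hit cutoff set in the primary screen, cut at about 17% in these data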;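 also: 0% = SIAE with DMSO and probe and 100% = probe without SIAE; inhibitors lower polarization as more probe stays unbound to SIAE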
# Starred values were filed as active, the others as inactive; . = no result shown.
SMILES,ABHD4 inh,HTRA1 inh,PRMT1 inh,TCR CD3 inh,SIAE primary,SIAE confirm
O=C(NC(=S)N(Cc1ccccc1)Cc1ccccc1)c1ccccc1F,2,-12,4,-4,79*,-2
C/C(=N\NC(=O)c1cc([N+](=O)[O-])cc([N+](=O)[O-])c1)c1ccco1,5,3,1,0,18*,4
CCOC(=O)c1c(NC(=O)c2ccco2)sc2c1CCCC2,-5,-2,0,4,-1,.
O=C(CSc1nc2[nH]c(=O)cc(O)c2s1)NCCc1ccccc1,8,0,3,5,3,.
Cn1cc(CC(=O)Nc2ccc(Nc3cccnc3)cc2)c2ccccc21,8,.,2,-7,21*,23*
NC(=O)c1ncn([C@@H]2O[C@H](C(=O)Nc3ccc(Oc4ccccc4)nc3)[C@@H](O)[C@H]2O)n1,-8,.,5,0,12,.
COc1ccc(-c2csc(NC(=O)Nc3ccccc3)n2)cc1,-2,13,1,-5,44*,14
CC1CCCC(NC(=O)NC(=O)CCl)C1C (stereo unspecified),3,2,0,11,-2,.
Nc1c(-c2ccccc2Cl)cnn1-c1cccc([N+](=O)[O-])c1,-2,2,-2,0,75*,-1
COc1cc(OC)c(OC)cc1CCC(C)NC(=O)Cc1ccccc1 (stereo unspecified),5,3,0,1,10,.
O=C(NCCO)c1ccc(Cl)c(Cl)c1,2,12,0,-4,4,.
O=C(O)CCc1n[nH]c(=S)[nH]c1=O,1,7,8,-3,17*,2
O=C(COC(=O)COc1ccc(Cl)cc1)Nc1ccc2c(c1)OCCO2,3,5,0,5,18*,1
COc1ccc(S(=O)(=O)NCC(c2ccc(C)cc2)N2CCN(C)CC2)cc1 (stereo unspecified),3,1,-2,-3,-2,.
COc1cccc(N2CCN(C3CC(=O)N(c4cccc(Cl)c4)C3=O)CC2)c1 (stereo unspecified),4,6,9,-5,-5,.
COc1ccc(C(=O)C2CCCN(C(=O)c3ccc4cc[nH]c4c3)C2)c(C)c1 (stereo unspecified),3,-8,-2,-6,-2,.
c1ccc(-c2c[nH]c3ccc(OCCN4CCOCC4)c(-c4ccccc4)c23)cc1,2,.,0,.,2,.
O=C(CNC(=O)c1ccc(Cl)cc1Cl)OCN1C(=O)c2ccccc2C1=O,1,2,-1,0,19*,-4
COc1ccc2c(Cl)c(C(=O)N/N=C/c3c(C)[nH]c4ccccc34)sc2c1,7,0,-1,-8,23*,10
Cc1ccc(S(=O)(=O)N2[C@@H](c3ccc(Br)cc3)C(C(=O)O)=CC[C@H]2c2cccs2)cc1,1,-11,0,-3,-3,.
Nc1[nH]c(C(=O)c2ccccc2)c(-c2ccccc2[N+](=O)[O-])c1C(=O)NCCc1c[nH]c2ccccc12,23,.,4,-4,18*,1
Cc1cccc(NC(=O)CSc2nc3nc(C)cc(C)c3c(=O)[nH]2)c1,-3,9,-2,5,9,.
COC(=O)[C@@]1(C)[C@H]2C(=O)N(Cc3ccccc3)C(=O)[C@H]2[C@H]2CN=C(SCc3ccccc3)N21,4,3,0,-5,7,.
CCN1CCc2c(sc(NC(=S)NC(=O)c3ccc(Cl)cc3)c2C(N)=O)C1,8,0,-2,-3,18*,1
Clc1ccc(C(c2nnnn2CCc2ccccc2)N2CCSCC2)cc1 (stereo unspecified),-5,-23,-2,7,-4,.
SMILES,ABHD4 inh,HTRA1 inh,PRMT1 inh,TCR CD3 inh,SIAE primary,SIAE confirm
CCOCCc1c(O)nc(SCC(=O)N2CCOCC2)[nH]c1=O,3,3,-1,2,-7,.
Cc1cc(-c2n[nH]c(=S)n2/N=C/c2c[nH]c3ccccc23)n[nH]1,-7,-3,8,5,-2,.
O=C(Nc1ccc(F)cc1)C1CC(=O)N(Cc2ccco2)C1 (stereo unspecified),3,-4,-1,9,9,.
COc1ccc(Cn2cc(CN3[C@@H](CC(C)C)COc4ccc(Cl)cc4S3(=O)=O)nn2)cc1,-2,.,-2,.,4,.
Cc1ccc(C2Nc3cccc4cccc(c34)N2)s1,8,14,6,5,27*,13
CCc1ccccc1NC(=O)CNC(=O)c1cc(C2CC2)nc2c1cnn2C(C)C,-3,-5,2,-8,0,.
COc1cc(/C=C/C(=O)O)cc(S(=O)(=O)N2CCc3ccccc32)c1OC,4,-2,-3,-1,19*,-6
N#Cc1c(SCC(=O)Nc2ccc(C(F)(F)F)cc2)sc2c(O)cc(=O)[nH]c12,-2,-22,14,-4,-12,.
CC(C)(C)N(Cc1cn(Cc2ccccc2)nn1)S(=O)(=O)c1ccc(N2CCCC2)cc1Br,-4,.,-3,.,4,.
Fc1cccc2sc(Nc3nc4cc5c(cc4s3)OCO5)nc12,9,-2,0,-4,13,.
Cc1cc(C)cc(N2C(=O)C3C4C=CC(C4)C3C2=O)c1 (stereo unspecified),2,-2,-1,2,19*,-1
Cc1cccc(C)c1NC(=O)c1cc(S(=O)(=O)N2CCOCC2)cn1C,-5,0,-1,1,19*,-1
Cc1ccc(-c2csc(N/N=C/c3ccco3)n2)c(C)c1,11,4,3,6,19*,3
O=C1CCN(Cc2ccc(O)cc2)CCN1[C@H](CO)Cc1ccccc1,5,1,1,3,18*,1
COc1cc(NC(=O)Nc2nc(C(N)C3CCCCC3)cs2)cc(OC)c1OC (stereo unspecified),12,.,3,-11,21*,10
COc1ccccc1OCCNC(=O)Nc1ccc(Br)cc1,0,-11,2,-3,18*,1
COCc1cc(C)c(C#N)c(=S)[nH]1,.,-1,.,.,.,.
CCN(CC)CCNC(=O)CSc1c2c(nc3cc(Cl)ccc13)CCCC2,3,-30,14,-4,-2,.
CCOc1ccc(CCNC(=O)COC(=O)c2cccc(S(=O)(=O)N3CCCC3)c2)cc1OCC,3,2,-3,2,-1,.
Cc1ccc(C)c(C(=O)CN2Cc3ccccc3C2=O)c1,1,1,-4,0,23*,-4
Oc1ccc(Cl)cc1/C=N/c1nccs1,0,2,1,-1,4,.
COc1ccccc1NC(=O)CCCCCN1C(=O)c2cccc([N+](=O)[O-])c2C1=O,1,-1,1,3,-2,.
